The results in this text go back to BindingDB's records for doi:10.1016/j.bmc.2016.04.060 (Chugai Pharmaceutical, 2016).

By IC50 is commonly meant the concentration needed to halve the response being measured. The low end stands for inhibition by little substance, the high end for a need for much substance.

For this test, the target named is Phosphatidylinositol 3-kinase regulatory subunit alpha/4,5-bisphosphate 3-kinase catalytic subunit alpha isoform (Homo sapiens, UniProt P27986+P42336). The test can be described thus: Inhibition of human PI3K p110alpha/p85alpha expressed in baculovirus preincubated for 20 mins followed by addition of phosphorylate phosphatidylinositol-4,5-bisphosphate as substrate and ATP measured after 15 mins by AlphaScreen competition assay. The essentials:
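Purified baculovirus-expressed human p110/p85α preincubated with compound 20 min at room temperature. Then 4 µM PI(4,5)P2 and 10 µM ATP (5 mM Hepes pH 7.5, 2.5 mM MgCl2) added for 15 min at 37 °C. PIP3 product detected by AlphaScreen competition using GST-GRP1, biotin-PIP3 and anti-GST acceptor/streptavidin donor beads, 1 h at room temperature.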
On the technique in general: In Alpha technology, singlet oxygen from a donor bead excites a nearby acceptor bead.

Chain of Phosphatidylinositol 3-kinase regulatory subunit alpha/4,5-bisphosphate 3-kinase catalytic subunit alpha isoform (P27986 whole entry, canonical isoform): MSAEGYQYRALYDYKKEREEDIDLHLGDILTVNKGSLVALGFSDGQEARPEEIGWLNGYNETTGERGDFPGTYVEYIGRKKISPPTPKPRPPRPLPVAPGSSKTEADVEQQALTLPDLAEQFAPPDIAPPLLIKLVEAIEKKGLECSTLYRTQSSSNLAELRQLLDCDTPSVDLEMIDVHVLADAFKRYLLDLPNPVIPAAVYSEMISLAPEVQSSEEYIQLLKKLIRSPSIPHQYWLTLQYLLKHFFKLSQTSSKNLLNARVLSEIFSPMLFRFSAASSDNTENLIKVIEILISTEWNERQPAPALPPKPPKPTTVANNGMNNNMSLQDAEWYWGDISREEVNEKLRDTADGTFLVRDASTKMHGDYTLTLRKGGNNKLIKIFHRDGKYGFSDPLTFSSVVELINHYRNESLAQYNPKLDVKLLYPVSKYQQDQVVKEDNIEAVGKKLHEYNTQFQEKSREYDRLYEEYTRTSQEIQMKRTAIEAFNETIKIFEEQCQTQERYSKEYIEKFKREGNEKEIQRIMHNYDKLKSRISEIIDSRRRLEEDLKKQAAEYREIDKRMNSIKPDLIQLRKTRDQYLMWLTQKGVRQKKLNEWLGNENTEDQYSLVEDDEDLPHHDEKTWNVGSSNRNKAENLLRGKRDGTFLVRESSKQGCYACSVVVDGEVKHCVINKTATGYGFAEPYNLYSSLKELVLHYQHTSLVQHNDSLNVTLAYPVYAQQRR
Chain of Phosphatidylinositol 3-kinase regulatory subunit alpha/4,5-bisphosphate 3-kinase catalytic subunit alpha isoform (P42336 whole entry, canonical isoform): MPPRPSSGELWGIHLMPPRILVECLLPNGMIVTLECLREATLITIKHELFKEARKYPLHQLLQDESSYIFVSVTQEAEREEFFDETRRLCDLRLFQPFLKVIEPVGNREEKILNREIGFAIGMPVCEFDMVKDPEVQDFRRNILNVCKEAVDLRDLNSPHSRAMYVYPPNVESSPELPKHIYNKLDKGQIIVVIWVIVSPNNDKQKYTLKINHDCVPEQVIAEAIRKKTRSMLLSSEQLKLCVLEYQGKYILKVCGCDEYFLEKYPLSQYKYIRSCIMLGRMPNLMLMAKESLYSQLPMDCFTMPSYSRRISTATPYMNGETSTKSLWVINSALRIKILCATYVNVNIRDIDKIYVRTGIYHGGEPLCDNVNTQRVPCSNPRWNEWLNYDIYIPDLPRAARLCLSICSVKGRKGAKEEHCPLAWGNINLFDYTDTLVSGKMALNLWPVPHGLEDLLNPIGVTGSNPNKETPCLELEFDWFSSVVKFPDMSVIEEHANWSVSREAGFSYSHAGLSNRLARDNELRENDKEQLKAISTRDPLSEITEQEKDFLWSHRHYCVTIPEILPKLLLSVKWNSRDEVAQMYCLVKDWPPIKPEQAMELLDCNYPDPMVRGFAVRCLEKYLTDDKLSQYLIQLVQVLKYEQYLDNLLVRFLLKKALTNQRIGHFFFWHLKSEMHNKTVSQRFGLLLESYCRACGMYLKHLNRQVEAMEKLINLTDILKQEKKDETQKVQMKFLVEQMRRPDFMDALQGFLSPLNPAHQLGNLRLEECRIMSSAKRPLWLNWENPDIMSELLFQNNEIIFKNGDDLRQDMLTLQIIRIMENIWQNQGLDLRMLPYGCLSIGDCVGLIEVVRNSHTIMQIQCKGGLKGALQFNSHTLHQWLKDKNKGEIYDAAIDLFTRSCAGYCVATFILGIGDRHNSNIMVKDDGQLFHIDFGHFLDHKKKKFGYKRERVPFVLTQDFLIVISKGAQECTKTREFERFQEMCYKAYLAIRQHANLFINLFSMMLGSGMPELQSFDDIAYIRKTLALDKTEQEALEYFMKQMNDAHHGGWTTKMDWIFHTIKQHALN

Consider `CCN1CCN(c2cc(F)c(NC(=O)N3CCc4c(-c5cnc(N)nc5)nc(N5CCOCC5)nc43)c(F)c2)CC1`, for which the IC50 was found to be 22 nM.
The result for `CCN1CCN(c2ccc(NC(=O)N3CCc4c(-c5cnc(N)nc5)nc(N5CCOCC5)nc43)c(C)c2)CC1` reads 10 nM.
